According to ChEMBL document CHEMBL5030534, “Discovery of Novel Anti-Breast-Cancer Inhibitors by Synergistically Antagonizing Microtubule Polymerization and Aryl Hydrocarbon Receptor Expression” (J Med Chem, 2021):
Active and inactive are the calls of the source. The calls are words filed in the database; no cut-off is given here.

What was measured:
MCF7 [1] = assay: Induction of apoptosis in human MCF7 cells assessed as late apoptotic cells at 1 nM measured after 24 hrs by Annexin V-FITC and PI staining based flow cytometry assay (reference value: 2.06%); type: functional
Cytochrome P450 1A1 = target: T1, Cytochrome P450 1A1 (Homo sapiens, UniProt P04798); assay: Inhibition of CYP1A1 signalling in human MCF7 cells assessed as reduction in CYP1A1 level incubated for 24 hrs by Western blot analysis; type: ADME, cell-based; conditions: mcf7, 24 h, at 1 to 4 nM, dose 1-4 nM
T1 sequence (P04798 whole entry): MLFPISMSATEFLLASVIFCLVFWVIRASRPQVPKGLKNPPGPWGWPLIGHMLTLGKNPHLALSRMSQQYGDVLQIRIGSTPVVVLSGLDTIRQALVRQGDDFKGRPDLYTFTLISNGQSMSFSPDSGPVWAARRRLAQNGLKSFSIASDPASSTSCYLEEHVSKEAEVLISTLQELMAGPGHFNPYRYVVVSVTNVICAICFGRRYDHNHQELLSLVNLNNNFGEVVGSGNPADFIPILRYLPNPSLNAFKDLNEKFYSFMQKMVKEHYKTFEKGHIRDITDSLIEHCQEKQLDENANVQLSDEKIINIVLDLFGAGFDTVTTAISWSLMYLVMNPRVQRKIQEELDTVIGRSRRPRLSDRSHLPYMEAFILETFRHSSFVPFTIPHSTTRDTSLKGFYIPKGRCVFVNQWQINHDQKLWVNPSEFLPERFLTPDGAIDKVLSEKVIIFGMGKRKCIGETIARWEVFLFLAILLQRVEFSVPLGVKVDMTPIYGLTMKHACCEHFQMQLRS
Method in brief: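 MCF-7 cells seeded 4 × 10⁵ per well, grown 24 h, then exposed to DMSO or 1, 2, 4 nM for 24 h; BAY 2416964 served as AhR antagonist reference. Lysates adjusted to 3 mg/mL protein by BCA, resolved on 4−20% SDS-PAGE, immunoblotted; AhR and CYP1A1 bands normalized to GAPDH. Three independent runs.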

MCF7 [2] = assay: Inhibition of cell migration in human MCF7 cells at 2 nM incubated for 24 hrs in presence of DMBA by inverted fluorescence microscopic method (reference value: 11.51%); type: functional; parameters: scale not given: the % may be the effect or the level left
MCF7 [3] = assay: Induction of apoptosis in human MCF7 cells assessed as early apoptotic cells at 2 nM measured after 24 hrs in presence of DMBA by Annexin V-FITC and PI staining based flow cytometry assay (reference value: 1%); type: functional
MCF7 [4] = assay: Induction of apoptosis in human MCF7 cells assessed as increase in Bax protein expression at 1 to 4 nM; type: functional, cell-based; conditions: dose 1-4 nM
Method in brief: (§1)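 MCF-7 seeded 4 × 10⁵ per well for 24 h, then DMSO or compound at 1, 2, 4 nM for 24 h. Lysates protein-normalized to 3 mg/mL by BCA, resolved on 4–20% SDS-PAGE and immunoblotted. Bands quantified relative to β-actin (cell-cycle proteins) or GAPDH (apoptosis proteins); n = 3.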

MCF7 [5] = assay: Induction of mitochondrial membrane potential loss in human MCF7 cells at 0.5 nM measured after 24 hrs by JC-1 staining based flow cytometry analysis (reference value: 3.01%); type: functional
MCF7 [6] = assay: Antitumor activity against human MCF7 cells xenografted in BALB/c nude mouse assessed as decrease in tumor weight at 0.5 mg/kg, iv administered every 2 days for 21 days and measured every 2 days; type: functional; parameters: scale not given: the % may be the effect or the level left; conditions: time 21 day
Method in brief: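 MCF-7 cells (6 × 10⁶) injected subcutaneously into right flank of BALB/c nude mice; after 7 days animals randomized, eight per group. Dosing iv every 2 days for 21 days, vehicle 10% DMSO/5% Tween 80/85% saline. Tumor size and body weight recorded every 2 days; tumors excised and weighed at sacrifice.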

MCF7 [7] = assay: Induction of apoptosis in human MCF7 cells assessed as necrotic cells at 0.5 nM measured after 24 hrs by Annexin V-FITC and PI staining based flow cytometry assay (reference value: 0.28%); type: functional
MCF7 [8] = assay: Induction of apoptosis in human MCF7 cells assessed as viable cells at 2 nM measured after 24 hrs by Annexin V-FITC and PI staining based flow cytometry assay (reference value: 96.5%); type: functional; conditions: read-out: Activity
[9] = Toxicity in BALB/c nude mouse xenografted with human MCF7 cells assessed as effect on heart at 0.5 to 1 mg/kg, iv administered every 2 days for 21 days by H and E staining based assay; type: organism-based; conditions: in vivo, 504 h, dose 0.5-1 mg/kg, time 21 day
Method in brief: (§2)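 Nude mice given 6 × 10⁶ MCF-7 cells subcutaneously on right flank; after 7 days randomized, eight per group. iv dosing every 2 days at 0.5 or 1 mg/kg; vehicle 10% DMSO/5% Tween 80/85% saline; paclitaxel 10 mg/kg and CA-4 20 mg/kg references. Body weight every 2 days; killed after 21 days; organs fixed, paraffin-sectioned, H&E stained.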

[10] = Toxicity in BALB/c nude mouse xenografted with human MCF7 cells assessed as effect on kidney at 0.5 to 1 mg/kg, iv administered every 2 days for 21 days by H and E staining based assay; type: organism-based; conditions: in vivo, 504 h, dose 0.5-1 mg/kg, time 21 day; method in brief: as §2
MCF7 [11] = assay: Induction of apoptosis in human MCF7 cells assessed as viable cells at 1 nM measured after 24 hrs by Annexin V-FITC and PI staining based flow cytometry assay (reference value: 96.8%); type: functional; conditions: read-out: Activity
MCF7 [12] = assay: Cell migration rate in human MCF7 cells at 2 nM incubated for 24 hrs by inverted fluorescence microscopic method (reference value: 11.51%); conditions: MCF7, 24 h
MCF7 [13] = assay: Induction of apoptosis in human MCF7 cells assessed as early apoptotic cells at 1 nM measured after 24 hrs by Annexin V-FITC and PI staining based flow cytometry assay (reference value: 0.90%); type: functional
MCF7 [14] = assay: Induction of apoptosis in human MCF7 cells assessed as increase in cleaved Caspase-9 protein expression at 1 to 4 nM; type: functional, cell-based; conditions: dose 1-4 nM; method in brief: as §1
MCF7 [15] = assay: Induction of apoptosis in human MCF7 cells assessed as necrotic cells at 2 nM measured after 24 hrs in presence of DMBA by Annexin V-FITC and PI staining based flow cytometry assay (reference value: 0.9%); type: functional
[16] = Toxicity in BALB/c mouse xenografted with human MCF7 cells assessed as change in body weight at 0.5 to 1 mg/kg, iv administered every 2 days for 21 days; type: organism-based; conditions: in vivo, 504 h, dose 0.5-1 mg/kg, time 21 day; method in brief: as §2
MCF7 [17] = assay: Induction of apoptosis in human MCF7 cells assessed as viable cells at 2 nM measured after 24 hrs in presence of DMBA by Annexin V-FITC and PI staining based flow cytometry assay (reference value: 96.5%); type: functional; conditions: read-out: Activity
MCF7 [18] = assay: Induction of apoptosis in human MCF7 cells assessed as early apoptotic cells at 2 nM measured after 24 hrs by Annexin V-FITC and PI staining based flow cytometry assay (reference value: 1%); type: functional
MCF7 [19] = assay: Induction of ROS generation in human MCF7 cells measured after 24 hrs by DCFH-DA staining based flow cytometric analysis; type: functional, cell-based; conditions: dose 0.5-2 nM
Method in brief: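 MCF-7 seeded 4 × 10⁵ per well for 24 h, then DMSO or 0.5, 1, 2 nM for 24 h. Loaded with DCFH-DA for 30 min in the dark, resuspended in serum-free medium, DCF fluorescence measured by flow cytometry. For scavenger condition, 2.5 mM N-acetyl-L-cysteine pretreatment, then 2 nM for 24 h. Three runs.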

With Cc1nc(N(C)c2ccc3c(c2)cc(C)n3C)c2ccccc2n1 the Activity (MCF7 [1]) was 28.6%, the “inhibition (INH)” value (Cytochrome P450 1A1) was “Dose-Dependent Effect” and the Activity (MCF7 [2]) was 6.34%. For the same molecule, the Activity (MCF7 [3]) was 5%, the Activity (MCF7 [4]) was “Active” and the Activity (MCF7 [5]) was 6.49%. The Activity (MCF7 [6]) was 73.2%, the Activity (MCF7 [7]) was 0.52% and the viability at 0.002 µM (MCF7 [8]) was 40.1%. For the same molecule, the Activity [9] was “Non-Toxic”, the Activity [10] was “Non-Toxic” and the viability at 0.001 µM (MCF7 [11]) was 61.5%. The Migration rate at 0.002 µM (MCF7 [12]) was 3.78%, the Activity (MCF7 [13]) was 6.63% and the Activity (MCF7 [14]) was “Active”. For the same molecule, the Activity (MCF7 [15]) was 5.6%, the Activity [16] was “Non-Toxic” and the viability at 0.002 µM (MCF7 [17]) was 67.5%. The Activity (MCF7 [18]) was 6.9% and the Activity (MCF7 [19]) was “Dose-Dependent Effect”.
